High-throughput results: PubChem, several laboratories
PAFAH1B3 inh: blocks human PAF acetylhydrolase 1B catalytic subunit 3; Q15102; recombinant PAFAH1B3, FP-rhodamine probe, fluorescence polarization; inhibition, % at 3.39 µM; 340,000 compounds, 0.28% hits; AID 492972;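 active = inhibition above the screen-wide average of all tested compounds plus 3 SD, cut at about 25% in these data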
Target sequence (Q15102 whole entry, looked up): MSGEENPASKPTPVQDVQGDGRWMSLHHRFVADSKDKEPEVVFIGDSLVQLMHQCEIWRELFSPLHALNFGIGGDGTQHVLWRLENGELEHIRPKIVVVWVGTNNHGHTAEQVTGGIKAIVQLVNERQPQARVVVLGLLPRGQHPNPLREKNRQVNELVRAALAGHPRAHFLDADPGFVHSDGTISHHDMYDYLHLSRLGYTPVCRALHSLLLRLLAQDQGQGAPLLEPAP
pPAFAH inh: pPAFAH (human) enzyme inhibition. inhibition, % at 3.39 µM. recombinant pPAFAH, FP-rhodamine probe fluorescence polarization. 330,000 compounds, 1.5% hits. Q13093;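 active = inhibition above the mean inhibition across the screen plus 3 SD, cut at about 25% in these data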;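 note: inhibitors block binding of the rhodamine activity-based probe so polarization drops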
PAFAH1B2 FP inh: inhibitors of human PAFAH1B2; P68402; recombinant PAFAH1B2, FP-rhodamine activity probe, fluorescence polarization; inhibition, % at 3.39 µM; 340,000 compounds, 1.2% hits; AID 492953;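 active = inhibition above the mean of all tested compounds plus 3 SD, cut at about 24% in these data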
Target sequence (P68402 whole entry, looked up): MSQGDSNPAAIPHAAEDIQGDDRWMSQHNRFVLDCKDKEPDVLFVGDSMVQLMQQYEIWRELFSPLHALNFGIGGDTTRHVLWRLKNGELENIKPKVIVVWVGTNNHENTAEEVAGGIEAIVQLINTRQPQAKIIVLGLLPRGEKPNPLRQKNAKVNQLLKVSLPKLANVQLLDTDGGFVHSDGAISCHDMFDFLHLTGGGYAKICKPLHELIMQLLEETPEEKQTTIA
PAFAH2 FP inh: inhibitors of human PAFAH2; Q99487; recombinant PAFAH2, FP-rhodamine activity probe, fluorescence polarization; inhibition, % at 3.39 µM; 340,000 compounds, 0.99% hits;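 active = inhibition above the mean over all tested compounds plus 3 SD, cut at about 30% in these data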;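 note: inhibitors block probe labeling of enzyme so polarization drops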
Apaf-1 inh: blocks human Apaf-1 apoptosome activity; O14727; reconstituted apoptosome caspase-3 activity, DEVD-Rh110 fluorescence; inhibition, % at 20 µM; 330,000 compounds, 0.71% hits; AID 489030; active = inhibition of at least 40% at 20 µM
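Assay system: Apoptosome proteins | Medium: pH 7.5 Hepes buffer with CHAPS, BSA, DTT | Also added: Cytochrome c and DEVD-Rh110 substrate | Times: 30 min plus 50 min, RT | Detection: Rhodamine 110 fluorescence at Ex 480/Em 540 nm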
Apaf-1 inh conf2: Apaf-1 inhibition, single-dose confirmed. shares compounds with Apaf-1 inh. reconstituted apoptosome, caspase-3 DEVD-Rh110 fluorescence. inhibition, % at 20 µM. 1,800 compounds, 25% hits;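 active = mean inhibition of at least 40% at 20 µM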
Rh110 quench: counter-screen for Apaf-1 inhibitors: fluorescence interference; activation (fluorescence interference), % at 20 µM; AID 504615; 1,800 tested, under 10 active; Rh110 fluorescence interference, quenched caspase reaction; shares compounds with Apaf-1 inh;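 active = signal rise of 40% or more at 20 µM, treated as a fluorescence artifact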
Apaf1 inh interf: counter-screen for Apaf-1 inhibitors: fluorescence interference, dose response; fluorescence interference counterscreen, Apaf-1 assay format; AID 588538; shares compounds with Apaf-1 inh; IC50, µM; 460 tested, under 10 active; call rule not given here
Each line names hits and unclear results; the compound was inactive in the other large screens (follow-up assays come after a bar, where shown). Compounds with a hit are over-represented: about 3.1% of the library has one in this group of screens.

O=C(O)c1ccc(-n2cccc2/C=C2/NC(=O)N(c3cccc(Cl)c3)C2=O)cc1	none (no result: pPAFAH inh, Apaf-1 inh)
O=C1/C(=C\c2ccc(-c3ccccc3[N+](=O)[O-])o2)C(c2ccccc2)=NN1c1ccccc1	Apaf-1 inh 44 | Apaf-1 inh conf2 inactive | Rh110 quench inactive
COc1ccccc1N1CCN(C(=O)c2ccc3c(c2)CCN3S(C)(=O)=O)CC1	none
C[n+]1cccc2c(Br)ccc([O-])c21	Apaf-1 inh 98 | Apaf-1 inh conf2 64 | Rh110 quench inactive | Apaf1 inh interf inactive
Cc1ccc(S(=O)(=O)N2CCOCC2)cc1NC(=O)CSc1nnc(C2CC2)n1C1CC1	none
CN1CCN(Cc2c(C(=O)N/N=C/c3cccc(Br)c3)nnn2-c2nonc2N)CC1	none
CC(=O)NCCc1nc2cc(NS(=O)(=O)c3ccc(Cl)cc3)ccc2n1C	none
Cc1ccc(S(=O)(=O)/N=C2\C=C(Nc3cccc(C(=O)O)c3)C(=O)c3ccccc32)c(C)c1	PAFAH1B3 inh 63, pPAFAH inh 27, PAFAH1B2 FP inh 30, PAFAH2 FP inh 58, Apaf-1 inh 90 | Apaf-1 inh conf2 85 | Rh110 quench inactive
CC(=O)c1ccc(N2CCN(S(=O)(=O)c3ccc4c5c3CC(=O)N5CC(C)S4)CC2)cc1 (stereo not drawn)	Apaf-1 inh 56 | Apaf-1 inh conf2 42 | Rh110 quench inactive | Apaf1 inh interf inactive
CCOC(=O)N1CCN(CC(=O)Nc2ccccc2C(=O)Nc2ccccc2)CC1	none
NC(=NCCCCCCN=C(N)/N=C(\N)Nc1ccc(Cl)cc1)/N=C(\N)Nc1ccc(Cl)cc1	Apaf-1 inh 79 | Apaf-1 inh conf2 inactive | Rh110 quench inactive
Cc1ccccc1-c1nc2c(s1)CCc1onc(-c3ccc(Cl)cc3)c1-2	none
O=C(Nc1ccc(F)cc1F)c1cc(-c2ccc3c(c2)OCO3)on1	none
CCC[C@@H](CN1CCC[C@H]1CN1C(N)=NC[C@H]1C(C)C)N1C[C@@H]([C@H](C)CC)N(CCCC2CCCC2)C1=N	none
Cc1ccc(S(=O)(=O)/N=C2\C=C(Nc3cccc(C(=O)O)c3)C(=O)c3ccccc32)cc1	PAFAH1B3 inh 65, PAFAH1B2 FP inh 36, PAFAH2 FP inh 51, Apaf-1 inh 94 | Apaf-1 inh conf2 98 | Rh110 quench inactive | Apaf1 inh interf inactive
CSc1ccc(CN(C)C(=O)c2cccc(S(=O)(=O)NCc3ccccc3)c2)cc1	Apaf-1 inh 67.0 | Apaf-1 inh conf2 inactive | Rh110 quench inactive
CCN(CC)CCCNc1ccc(-c2nnc(-c3ccc(OCC(C)C)cc3)o2)cn1	Apaf-1 inh 41 | Apaf-1 inh conf2 inactive | Rh110 quench inactive
C=CCn1c(SCC(=O)NCCc2ccccc2)nnc1C1CC1	Apaf-1 inh 42 | Apaf-1 inh conf2 inactive | Rh110 quench inactive
COc1cc(OC)c2cc(C(=O)N/N=C/c3cccc(OC)c3O)[nH]c2c1	none
CN(CC(=O)Nc1ccc(N2CCOCC2)cc1)C(=O)c1cccc(Cl)c1Cl	none
COc1ccc(C(C[N+](=O)[O-])c2c(C)[nH]n(-c3ccccc3)c2=O)cc1 (stereo not drawn)	Apaf-1 inh 96 | Apaf-1 inh conf2 65 | Rh110 quench inactive | Apaf1 inh interf inactive
O=C(COc1ccc2ccc(=O)oc2c1)Nc1ccc(N2CCCCC2)cc1	Apaf-1 inh 47 | Apaf-1 inh conf2 inactive | Rh110 quench inactive
O=C(COC(=O)c1ccc[nH]c1=O)NC1CCCC1	none
CCOc1ncccc1C(=O)Nc1cc2c(cc1Br)OCCO2	none
COc1ccc(Br)cc1C1SCCN1S(C)(=O)=O (stereo not drawn)	none
O=C(N/N=C/c1ccc(-c2ccccc2[N+](=O)[O-])o1)[C@H]1C[C@@H]1c1ccccc1	Apaf-1 inh 68 | Apaf-1 inh conf2 inactive | Rh110 quench inactive
CC1(C)N=C(N)N=C(N)N1CCCCc1ccccc1	none (no result: pPAFAH inh, Apaf-1 inh)
C=CCNC(C(=O)Nc1cccc(OC)c1)c1ccccc1 (stereo not drawn)	Apaf-1 inh 42.9 | Apaf-1 inh conf2 inactive | Rh110 quench inactive
COC(=O)c1[nH]c2ccc(C)cc2c1NC(=O)NC1CCCCC1	none
CN(C(=O)COC(=O)c1ccccc1SCC(=O)N1CCCC1)C1(C#N)CCCCC1	none
COC(=O)c1ccc(C(=O)Nc2ccc(N)cc2N)cc1	Apaf-1 inh 48 | Apaf-1 inh conf2 inactive | Rh110 quench inactive
COC1=C(Nc2ccccc2OC)C(=O)c2ccccc2C1=O	Apaf-1 inh 54 (no result: PAFAH1B3 inh, PAFAH1B2 FP inh, PAFAH2 FP inh) | Apaf-1 inh conf2 inactive | Rh110 quench inactive
CN(C)CCNC(=O)c1ccc(-c2nn(C)c(=O)c3ccccc23)cc1	none
O=C(NC1=C(Nc2ccc(Cl)cc2)C(=O)c2ccccc2C1=O)c1ccccc1	Apaf-1 inh 54 | Apaf-1 inh conf2 42 | Rh110 quench inactive | Apaf1 inh interf inactive
CCOC(=O)c1c(CN(C)C)n(C)c2c(O)c(N=NC(N)=O)c3ccc(Br)cc3c12	Apaf-1 inh 95.1 | Apaf-1 inh conf2 52.9 | Rh110 quench inactive | Apaf1 inh interf inactive
C=CCN1C(=O)c2ccc(C(=O)N(C)CC(=O)Nc3cccc(F)c3)cc2C1=O	none
O=S(=O)(Nc1ccc(N2CCOCC2)cc1)c1c(F)cc(F)cc1Br	none
CN(C)CCCNC(=S)NCC(c1ccc(Cl)cc1Cl)c1c[nH]c2ccccc12 (stereo not drawn)	Apaf-1 inh 41.2 | Apaf-1 inh conf2 inactive | Rh110 quench inactive
CCC1(O)CCCC2C3CCC4CC(=O)CCC4(C)C3C(=O)CC21C (stereo not drawn)	none (no result: pPAFAH inh, Apaf-1 inh)
O=C1Cc2ccccc2C(=O)N1Cc1ccccc1	Apaf-1 inh 52.3 | Apaf-1 inh conf2 76.4 | Rh110 quench inactive | Apaf1 inh interf inactive
C#CCOCCOCCOCCNc1nc(N2CCN(C(=O)CCCCCCCCCCNC(=O)Cn3cc(C[C@@H](C)O)nn3)CC2)nc(N2CCN(C(=O)CCCCCCCCCCNC(=O)[C@H](CO)n3cc(CCCSC)nn3)CC2)n1	none
COc1ccc(C(=O)NC2CCc3ccccc32)cc1OC1CCN(C(C)C)CC1 (stereo not drawn)	none
COc1cccc2c(=O)c3cccc(N)c3[nH]c12	pPAFAH inh 31, Apaf-1 inh 70 | Apaf-1 inh conf2 inactive | Rh110 quench inactive
Cc1[nH]c2ccccc2c1/C=N/Nc1nc2ccccc2[nH]1	none (no result: PAFAH1B3 inh, PAFAH1B2 FP inh, PAFAH2 FP inh) | Apaf-1 inh conf2 inactive | Rh110 quench inactive
O=C(NCc1ccccc1Cl)[C@@H]1CCCN1S(=O)(=O)c1ccc(Cl)cc1	none
Cc1[nH]n(-c2ccccc2)c(=O)c1C(C[N+](=O)[O-])c1ccccc1Cl (stereo not drawn)	Apaf-1 inh 79 | Apaf-1 inh conf2 inactive | Rh110 quench inactive
Cc1noc(C)c1C(=O)OCC(=O)Nc1cccc(S(=O)(=O)N(C)C)c1	none
